Consider 24 compounds from ChEMBL document CHEMBL1141092, “Synthesis of malarial plasmepsin inhibitors and prediction of binding modes by molecular dynamics simulations” (J Med Chem, 2005).

The structures appear in SMILES notation. pKi: −log10 of the molar value.

Broadly, the pKi is the negative decadic logarithm of the Ki, by convention in mol/L. The low end stands for a high Ki, the high end for a low Ki.

The target of one assay is Plasmepsin IV (Plasmodium falciparum 3D7, UniProt Q8IM16). The experiment in a line: Inhibition constant against plasmepsin-4 of Plasmodium falciparum.
The target in a further assay is Plasmepsin II (Plasmodium falciparum, UniProt P46925). The experiment in a line: Inhibition constant against plasmepsin-2 of Plasmodium falciparum 10 min using 3 uM of DABCYL-Glu-Arg-Nle-Phe-Le u-Ser-Phe-Pro-EDANS as substrate. In outline: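 Pro-Plm II at 3 nM is self-activated by 40 min preincubation at room temperature in 100 mM sodium acetate pH 4.5, 10% glycerol, 0.01% Tween 20. Inhibitor in DMSO (1% final) is added before 3 µM FRET substrate, and the linear fluorescence increase is read over 10 min. IC50 is fitted to a competitive Langmuir isotherm and converted to Ki via IC50/(1+[S]/Km).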

In another assay the target is Plasmepsin I (Plasmodium falciparum, UniProt P39898). The experiment in a line: Inhibition constant against plasmepsin-1 of Plasmodium falciparum, 10 min using 3 uM of DABCYL-Glu-Arg-Nle-Phe-Le u-Ser-Phe-Pro-EDANS as substrate. In outline: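 Recombinant Plm I, amount set to match Plm II catalytic activity, in 100 mM sodium acetate pH 4.5 with 10% glycerol and 0.01% Tween 20. DMSO inhibitor dilutions (1% final DMSO) are added, then 3 µM FRET substrate. Fluorescence rise is followed over a linear 10 min. IC50 comes from a Langmuir fit assuming competitive inhibition, and Ki = IC50/(1+[S]/Km), with Km from Michaelis–Menten.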

In another assay the target is Cathepsin D (Homo sapiens, UniProt P07339). Kind of assay: Inhibition constant against pro-cathepsin D (50 ng/mL) of human liver upon incubation at pH 4.5 for 10 min using DABCYL-Glu-Arg-Nle-Phe-Le u-Ser-Phe-Pro-EDANS as substrate. In outline:
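Human liver pro-Cat D at 50 ng/mL is activated for 20 min at 37 °C in 100 mM sodium acetate pH 4.5, 10% glycerol, 0.01% Tween 20. Inhibitor in DMSO (1% final) precedes 3 µM FRET substrate, and the fluorescence increase is followed over a linear 10 min. IC50 is from a competitive Langmuir fit, and Ki = IC50/(1+[S]/Km), with Km from Michaelis–Menten.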

Cathepsin D, sequence (P07339 65-162 limits assumed): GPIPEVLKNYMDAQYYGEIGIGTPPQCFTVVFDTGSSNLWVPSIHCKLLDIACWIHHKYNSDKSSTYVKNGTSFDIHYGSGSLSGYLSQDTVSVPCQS
Cathepsin D, sequence (P07339 169-412 limits assumed): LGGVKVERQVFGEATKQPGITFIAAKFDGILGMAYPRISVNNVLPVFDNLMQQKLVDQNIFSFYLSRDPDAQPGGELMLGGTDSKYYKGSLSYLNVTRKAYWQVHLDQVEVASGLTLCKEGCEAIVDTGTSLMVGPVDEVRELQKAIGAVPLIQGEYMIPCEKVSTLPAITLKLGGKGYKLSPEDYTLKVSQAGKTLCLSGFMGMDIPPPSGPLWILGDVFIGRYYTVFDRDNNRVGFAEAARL
Plasmepsin II, sequence (P46925 whole entry): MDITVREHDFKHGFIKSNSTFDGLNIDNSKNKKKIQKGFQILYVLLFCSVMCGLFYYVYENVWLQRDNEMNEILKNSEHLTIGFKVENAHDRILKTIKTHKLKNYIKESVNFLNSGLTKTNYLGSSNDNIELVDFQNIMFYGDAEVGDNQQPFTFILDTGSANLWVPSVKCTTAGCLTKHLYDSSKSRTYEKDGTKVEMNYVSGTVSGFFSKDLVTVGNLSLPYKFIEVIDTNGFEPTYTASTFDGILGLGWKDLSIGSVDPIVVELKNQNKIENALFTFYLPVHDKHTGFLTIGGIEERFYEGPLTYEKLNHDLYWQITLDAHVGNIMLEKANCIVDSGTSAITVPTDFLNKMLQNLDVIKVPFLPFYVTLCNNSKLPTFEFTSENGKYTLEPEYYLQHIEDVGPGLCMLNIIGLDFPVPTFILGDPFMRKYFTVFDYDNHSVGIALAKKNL
Plasmepsin I, sequence (P39898 whole entry): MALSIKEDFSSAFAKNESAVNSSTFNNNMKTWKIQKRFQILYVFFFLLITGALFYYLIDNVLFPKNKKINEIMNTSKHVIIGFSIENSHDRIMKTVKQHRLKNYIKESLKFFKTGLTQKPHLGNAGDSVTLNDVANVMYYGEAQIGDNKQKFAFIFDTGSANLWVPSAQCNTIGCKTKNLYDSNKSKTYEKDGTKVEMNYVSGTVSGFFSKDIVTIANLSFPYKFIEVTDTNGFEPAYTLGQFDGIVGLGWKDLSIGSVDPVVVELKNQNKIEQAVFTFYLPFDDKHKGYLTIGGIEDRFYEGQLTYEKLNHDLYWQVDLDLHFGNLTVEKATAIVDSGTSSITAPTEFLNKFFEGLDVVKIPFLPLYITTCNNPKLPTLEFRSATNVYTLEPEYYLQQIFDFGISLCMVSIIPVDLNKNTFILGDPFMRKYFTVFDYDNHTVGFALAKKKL
Plasmepsin IV, sequence (Q8IM16 whole entry): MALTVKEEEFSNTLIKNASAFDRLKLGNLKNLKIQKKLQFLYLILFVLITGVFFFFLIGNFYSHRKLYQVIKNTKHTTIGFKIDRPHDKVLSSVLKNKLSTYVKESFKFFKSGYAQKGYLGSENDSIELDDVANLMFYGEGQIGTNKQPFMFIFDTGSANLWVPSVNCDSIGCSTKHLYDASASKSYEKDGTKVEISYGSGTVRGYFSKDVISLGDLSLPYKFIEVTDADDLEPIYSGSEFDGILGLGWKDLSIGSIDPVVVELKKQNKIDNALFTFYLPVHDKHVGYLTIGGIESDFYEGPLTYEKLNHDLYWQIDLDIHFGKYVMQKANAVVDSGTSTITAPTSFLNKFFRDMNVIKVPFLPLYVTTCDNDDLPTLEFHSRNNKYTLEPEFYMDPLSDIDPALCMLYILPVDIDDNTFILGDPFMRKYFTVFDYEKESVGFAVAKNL

On Plasmepsin IV, `C=CCO[C@@H](C(=O)N[C@H]1c2ccccc2C[C@H]1O)[C@H](O)[C@@H](O)[C@@H](OCC=C)C(=O)N[C@H]1c2ccccc2C[C@H]1O` showed a pKi of under 5.30.

As to `O=C(N[C@H]1c2ccccc2C[C@H]1O)[C@H](OC/C=C/Br)[C@H](O)[C@@H](O)[C@@H](OC/C=C/Br)c1nnc(CCCc2ccccc2)o1`, the results for the pKi at Plasmepsin II, on Plasmepsin I and at Cathepsin D were 5.64, 5.80 and under 5.22, respectively.

Consider `CC(C)(C)c1ccc(-c2nnc([C@H](OC/C=C/Br)[C@H](O)[C@@H](O)[C@@H](OC/C=C/Br)C(=O)N[C@H]3c4ccccc4C[C@H]3O)o2)cc1`, for which the results for the pKi at Plasmepsin II, at Plasmepsin I and at Cathepsin D were under 5.30, under 5.52 and under 5.22, respectively.

In the case of `C=CCO[C@@H](C(=O)NNC(=O)CCc1ccccc1)[C@H](O)[C@@H](O)[C@@H](OCC=C)C(=O)N[C@H]1c2ccccc2C[C@H]1O`, the pKi at Plasmepsin II is 6.79; on Plasmepsin I, 6.91; at Cathepsin D it was under 5.22.

As to `O=C(NNC(=O)[C@H](OC/C=C/Br)[C@H](O)[C@@H](O)[C@@H](OC/C=C/Br)C(=O)N[C@H]1c2ccccc2C[C@H]1O)c1ccccc1`, the figures for the pKi on Plasmepsin II, at Plasmepsin I and at Cathepsin D were 6.77, 6.58 and under 5.22, respectively.

Regarding `O=C(N[C@H]1c2ccccc2C[C@H]1O)[C@H](OC/C=C/Br)[C@H](O)[C@@H](O)[C@@H](OC/C=C/Br)c1nnc(Cc2ccccc2)o1`, the pKi on Plasmepsin II is 5.68; at Plasmepsin I it was under 5.52; at Cathepsin D, under 5.22.

In the case of `O=C(Cc1ccccc1)NNC(=O)[C@H](OC/C=C/Br)[C@H](O)[C@@H](O)[C@@H](OC/C=C/Br)C(=O)N[C@H]1c2ccccc2C[C@H]1O`, the pKi at Plasmepsin II was 7.85; at Plasmepsin I it was 7.51; at Cathepsin D, under 5.22.

As to `CN1CCN(CCC(=O)NNC(=O)[C@H](OC/C=C/Br)[C@H](O)[C@@H](O)[C@@H](OC/C=C/Br)C(=O)N[C@H]2c3ccccc3C[C@H]2O)CC1`, the pKi at Plasmepsin II is 6.23; on Plasmepsin I, 5.96; at Cathepsin D, under 5.22.

`O=C(CCN1CCOCC1)NNC(=O)[C@H](OC/C=C/Br)[C@H](O)[C@@H](O)[C@@H](OC/C=C/Br)C(=O)N[C@H]1c2ccccc2C[C@H]1O`: the pKi at Plasmepsin II was 5.89; on Plasmepsin I, 5.70; on Cathepsin D, under 5.22.

Regarding `Cc1nnc([C@H](OC/C=C/Br)[C@H](O)[C@@H](O)[C@@H](OC/C=C/Br)C(=O)N[C@H]2c3ccccc3C[C@H]2O)o1`, the pKi on Plasmepsin II is under 5.30; on Plasmepsin I, under 5.52; on Cathepsin D it was under 5.22.

For the compound `Cc1n[nH]c([C@H](OC/C=C/Br)[C@H](O)[C@@H](O)[C@@H](OC/C=C/Br)C(=O)N[C@H]2c3ccccc3C[C@H]2O)n1`, the values for the pKi on Plasmepsin II, at Plasmepsin I and on Cathepsin D were under 5.30, under 5.52 and under 5.22, respectively.

`CC(=O)NNC(=O)[C@H](OC/C=C/Br)[C@H](O)[C@@H](O)[C@@H](OC/C=C/Br)C(=O)NNC(C)=O`: the pKi at Plasmepsin II is under 5.30; at Plasmepsin I, under 5.52; at Cathepsin D it was under 5.22.

On to `Cc1nnc([C@H](OC/C=C/Br)[C@H](O)[C@@H](O)[C@@H](OC/C=C/Br)c2nnc(C)o2)o1`, for which the pKi at Plasmepsin II is under 5.30; at Plasmepsin I, under 5.52; at Cathepsin D, under 5.22.

As to `O=C(CCCc1ccccc1)NNC(=O)[C@H](OC/C=C/Br)[C@H](O)[C@@H](O)[C@@H](OC/C=C/Br)C(=O)N[C@H]1c2ccccc2C[C@H]1O`, the pKi on Plasmepsin II was 8.00; on Plasmepsin I, 7.96; on Cathepsin D, under 5.22.

Turning to `O=C(CCc1c[nH]c2ccccc12)NNC(=O)[C@H](OC/C=C/Br)[C@H](O)[C@@H](O)[C@@H](OC/C=C/Br)C(=O)N[C@H]1c2ccccc2C[C@H]1O`, the pKi on Plasmepsin II is 8.22; at Plasmepsin I, 7.72; at Cathepsin D, under 5.22.

Take `CC(C)(C)c1ccc(C(=O)NNC(=O)[C@H](OC/C=C/Br)[C@H](O)[C@@H](O)[C@@H](OC/C=C/Br)C(=O)N[C@H]2c3ccccc3C[C@H]2O)cc1`: the pKi on Plasmepsin II is 6.85; on Plasmepsin I, 6.70; at Cathepsin D, under 5.22.

`CC(=O)c1ccc(/C=C/CO[C@@H](C(=O)NNC(=O)CCc2ccccc2)[C@H](O)[C@@H](O)[C@@H](OC/C=C/c2ccc(C(C)=O)cc2)C(=O)N[C@H]2c3ccccc3C[C@H]2O)cc1`: the pKi at Plasmepsin II is 6.84; at Plasmepsin I, 7.42; at Cathepsin D, 5.92.

On to `O=C(CCc1ccccc1)NNC(=O)[C@H](OC/C=C/c1ccc2c(c1)OCO2)[C@H](O)[C@@H](O)[C@@H](OC/C=C/c1ccc2c(c1)OCO2)C(=O)N[C@H]1c2ccccc2C[C@H]1O`, for which the pKi is 7.96 at Plasmepsin II, 8.22 at Plasmepsin I and 6.10 on Cathepsin D.

Turning to `CC(C)(C)c1ccc(-c2nnc([C@H](OC/C=C/Br)[C@H](O)[C@@H](O)[C@@H](OC/C=C/Br)c3nnc(-c4ccc(C(C)(C)C)cc4)o3)o2)cc1`, the pKi on Plasmepsin IV is 7.46; at Plasmepsin II it was under 5.30; on Plasmepsin I, under 5.52; on Cathepsin D it was under 5.22.

`O=C(N[C@H]1c2ccccc2C[C@H]1O)[C@H](OC/C=C/Br)[C@H](O)[C@@H](O)[C@@H](OC/C=C/Br)c1nnc(-c2ccccc2)o1`: the pKi was 5.47 on Plasmepsin II, under 5.52 at Plasmepsin I and under 5.22 on Cathepsin D.

As to `CC(=O)NNC(=O)[C@H](OC/C=C/Br)[C@H](O)[C@@H](O)[C@@H](OC/C=C/Br)C(=O)N[C@H]1c2ccccc2C[C@H]1O`, the figures for the pKi at Plasmepsin II, at Plasmepsin I and at Cathepsin D were 6.44, 6.16 and under 5.22, respectively.

Take `CC(C)(C)c1ccc(C(=O)NNC(=O)[C@H](OC/C=C/Br)[C@H](O)[C@@H](O)[C@@H](OC/C=C/Br)C(=O)NNC(=O)c2ccc(C(C)(C)C)cc2)cc1`: the pKi on Plasmepsin IV was 6.32; at Plasmepsin II, 5.82; at Plasmepsin I, 5.74; on Cathepsin D it was 5.52.

For the compound `O=C(N[C@H]1c2ccccc2C[C@H]1O)[C@H](OC/C=C/Br)[C@H](O)[C@@H](O)[C@@H](OC/C=C/Br)c1nnc(CCc2ccccc2)o1`, the values for the pKi at Plasmepsin II, at Plasmepsin I and on Cathepsin D were 5.54, under 5.52 and under 5.22, respectively.

For the compound `O=C(CCc1ccccc1)NNC(=O)[C@H](OC/C=C/Br)[C@H](O)[C@@H](O)[C@@H](OC/C=C/Br)C(=O)N[C@H]1c2ccccc2C[C@H]1O`, the pKi is 8.15 at Plasmepsin II, 8.05 on Plasmepsin I and under 5.22 at Cathepsin D.
